Calls of active or inactive are those of the source. No cut-off for these calls is given here.
What was measured:
[1] = tested on: Leishmania donovani; test: Antileishmanial activity against antimony-sensitive Leishmania donovani 200016 promastigotes in bone marrow-derived macrophages assessed as parasite suppression at 100 ug/ml; assay type: functional
Outline: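 Fixed 72 h post-treatment and Giemsa-stained (10% v/v). Percent of 200 random cells infected was scored, and mean % suppression ± SE was taken against the control mean. Mann–Whitney U test vs control, p < 0.05 significant.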

[2] = tested on: Leishmania donovani; test: Antileishmanial activity against antimony-sensitive Leishmania donovani 200016 promastigotes in bone marrow-derived macrophages; assay type: functional; settings: read-out: LD50 (the source's name)
Outline: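 After 72 h, cells fixed and stained with 10% v/v aqueous Giemsa; mean percentage of infected cells scored from 200 random cells. Mean percentage suppression ± SE computed against control mean; significance tested by Mann–Whitney U test, p < 0.05.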

[3] = tested on: Macrophage; test: Decrease in cellular glutathione levels in macrophages; assay type: functional, cell-based; settings: Homo sapiens
[4] = tested on: Leishmania donovani; test: Antileishmanial activity against antimony-sensitive Leishmania donovani 200016 promastigotes in bone marrow-derived macrophages at 37 ug/ml; assay type: functional
[5] = Toxicity against bone marrow-derived macrophages; assay type: cell-based; settings: human, macrophage

Row | SMILES | Activity [1] | other results
1 | COc1cccc(CN2CC(=O)N(C)c3ccccc3C2=O)c1 | 54.6% | –
2 | CN1C(=O)CN(CC2CCCCC2)C(=O)c2cc(Cl)ccc21 | 85% | LC50 [2]: 115 µM; Activity [3]: Active; Activity [4]: 73%
3 | CCCN1CC(=O)N(C)c2ccccc2C1=O | 72% | –
4 | O=C1N[C@@H](Cc2ccc(O)cc2)C(=O)Nc2ccccc21 | 64.4% | –
5 | CN1C(=O)CN(CCc2ccccc2)C(=O)c2ccccc21 | 19.6% | –
6 | O=C1N[C@H](Cc2ccccc2)C(=O)Nc2ccccc21 | 23% | –
7 | O=C1c2ccccc2NC[C@@H]2CCCN12 | 70.6% | –
8 | CN1CC(=O)N(C)c2ccccc2C1=O | inactive | –
9 | O=C1Nc2ccccc2C(=O)N2Cc3ccccc3C[C@@H]12 | 25% | –
10 | C[C@@H]1NC(=O)c2ccccc2NC1=O | 28% | –
11 | CN1C(=O)CN(Cc2ccccc2)C(=O)c2ccccc21 | 51% | –
12 | CN1C(=O)CN(C2CCCCC2)C(=O)c2ccccc21 | 26.4% | –
13 | CN1C(=O)CN(CC2CCCCC2)C(=O)c2ccccc21 | – | Activity [5]: Toxic; Activity [3]: Active; Activity [4]: inactive
14 | c1ccc2c(c1)CN1CCC[C@H]1CN2 | 23% | –
15 | CC(C)C[C@@H]1NC(=O)c2ccccc2NC1=O | inactive | –
16 | O=C1N[C@@H](Cc2ccccc2)C(=O)Nc2ccccc21 | 53.5% | –
17 | O=C1CNC(=O)c2ccccc2N1 | 19% | –
18 | O=C1c2ccccc2NC[C@H]2CCCN12 | 61.7% | –
19 | CCCCCCN1CC(=O)N(C)c2ccccc2C1=O | inactive | Activity [5]: Toxic
20 | CN1C(=O)CN(c2ccccc2)C(=O)c2ccccc21 | inactive | –
21 | c1ccc2c(c1)CN1CCC[C@@H]1CN2 | 67.8% | –
22 | O=C1Nc2ccccc2C(=O)N2CSC[C@@H]12 | 33% | Activity [5]: Toxic
23 | O=C1Nc2ccccc2C(=O)N2CCC[C@H]12 | 85.4% | –
24 | CN1C(=O)CN(CC2CC2)C(=O)c2ccccc21 | inactive | –
25 | O=C1Nc2ccccc2C(=O)N2CCC[C@@H]12 | 70.3% | –

Reference: ChEMBL document CHEMBL1146298, “Identification of the benzodiazepines as a new class of antileishmanial agent” (Bioorg Med Chem Lett, 2007)
